Results reported in ChEMBL document CHEMBL2040780, “Antiarrhythmic properties of phenylpiperazine derivatives of phenytoin with α₁-adrenoceptor affinities” (Bioorg Med Chem, 2012).
Activity calls are given as the source filed them. The rule behind the calls is not given here.

Legend:
[1] = system: Rattus norvegicus; experiment: Cardiotoxicity in Wistar rat assessed as effect on P-Q interval at 2.5 mg/kg, iv after 1 min; format: toxicity, organism-based; set-up: dose 2.5 mg/kg, route intravenous; settings: in vivo
In short: (§1)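 Male Wistar rats (180–250 g), anaesthetised with thiopental 60 mg/kg ip. Compound given iv in water at 10 mg/kg, or at a lower starting dose of 5 or 2.5 mg/kg. Standard lead II ECG recorded at 50 mm/s just before dosing and at 1, 5 and 15 min after. Heart rate and P–Q, Q–T and QRS intervals were read. n=6 per group, mean ± SEM, one-way ANOVA.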

[2] = system: Rattus norvegicus; experiment: Antiarrhythmic activity in iv dosed Wistar rat assessed as protection against adrenaline-induced arrhythmia administered 15 mins prior to adrenaline-challenge; format: functional; settings: Heart
In short: (§2)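 Szekeres model in male Wistar rats anaesthetised with thiopental (60 mg/kg ip). Test compound given iv in water (2.5–10 mg/kg) 15 min before adrenaline 20 µg/kg iv. Scored for extrasystoles, bigeminy and mortality; activity means no premature beats and inhibited arrhythmia versus controls.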

[3] = system: Rattus norvegicus; experiment: Antiarrhythmic activity in barium chloride-induced Wistar rat arrhythmia model assessed as protection against mortality at 2.5 to 10 mg/kg, iv administered 15 mins prior to barium chloride-challenge; format: functional, organism-based; settings: Heart
In short: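 Szekeres model in male Wistar rats. Activity is gradual disappearance of arrhythmia with restored sinus rhythm; protection against disturbances and death scored. Groups of 6 animals.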

[4] = system: Rattus norvegicus; experiment: Antiarrhythmic activity in Wistar rat assessed as effect on heart beat at 2.5 mg/kg, iv after 15 mins; format: functional; in short: as §1
[5] = system: Rattus norvegicus; experiment: Hypotensive activity in normotensive Wistar rat assessed as decrease in systolic blood pressure at 2.5 to 10 mg/kg, iv after 1 min measured up to 60 mins; format: organism-based, Artery; set-up: dose 2.5-10 mg/kg, route intravenous; settings: in vivo
In short: (§3)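 Right carotid artery cannulated with heparin-saline-filled tubing for blood pressure recording. After 5 min stabilisation, compound injected iv into the caudal vein (2.5–10 mg/kg, 1 ml/kg). Systolic and diastolic pressure followed for 60 min. n=6 per group, mean ± SEM, one-way ANOVA.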

[6] = system: Rattus norvegicus; experiment: Cardiotoxicity in Wistar rat assessed as effect on Q-T interval at 2.5 mg/kg, iv after 1 min; format: toxicity, organism-based; set-up: dose 2.5 mg/kg, route intravenous; settings: in vivo; in short: as §1
[7] = system: Rattus norvegicus; experiment: Cardiotoxicity in Wistar rat assessed as effect on QRS interval at 2.5 mg/kg, iv after 15 mins; format: toxicity, organism-based; set-up: dose 2.5 mg/kg, route intravenous; settings: in vivo, 0.25 h; in short: as §1
[8] = system: Rattus norvegicus; experiment: Antiarrhythmic activity in Wistar rat assessed as effect on heart beat at 2.5 mg/kg, iv after 5 mins; format: functional; in short: as §1
[9] = system: Rattus norvegicus; experiment: Antiarrhythmic activity in Wistar rat assessed as protection against adrenaline-induced extrasystoles at 2.5 to 10 mg/kg, iv administered 15 mins prior to adrenaline-challenge; format: functional, organism-based; settings: Heart; in short: as §2
[10] = system: Rattus norvegicus; experiment: Cardiotoxicity in Wistar rat assessed as effect on Q-T interval at 2.5 mg/kg, iv after 15 mins; format: toxicity, organism-based; set-up: dose 2.5 mg/kg, route intravenous; settings: in vivo, 0.25 h; in short: as §1
[11] = system: Rattus norvegicus; experiment: Cardiotoxicity in Wistar rat assessed as effect on P-Q interval at 2.5 mg/kg, iv after 15 mins; format: toxicity, organism-based; set-up: dose 2.5 mg/kg, route intravenous; settings: in vivo, 0.25 h; in short: as §1
[12] = system: Rattus norvegicus; experiment: Cardiotoxicity in Wistar rat assessed as effect on QRS interval at 2.5 mg/kg, iv after 5 mins; format: toxicity, organism-based; set-up: dose 2.5 mg/kg, route intravenous; settings: in vivo; in short: as §1
[13] = system: Rattus norvegicus; experiment: Cardiotoxicity in Wistar rat assessed as effect on P-Q interval at 2.5 mg/kg, iv after 5 mins; format: toxicity, organism-based; set-up: dose 2.5 mg/kg, route intravenous; settings: in vivo; in short: as §1
[14] = target: T1, Adrenergic receptor alpha-1 (Rattus norvegicus, UniProt P15823+P23944+P43140); experiment: Displacement of [3H]prazosin from alpha1 adrenoceptor in rat cerebral cortex after 30 mins by microbeta scintillation counting; format: tissue-based
T1 sequence (P15823 whole entry): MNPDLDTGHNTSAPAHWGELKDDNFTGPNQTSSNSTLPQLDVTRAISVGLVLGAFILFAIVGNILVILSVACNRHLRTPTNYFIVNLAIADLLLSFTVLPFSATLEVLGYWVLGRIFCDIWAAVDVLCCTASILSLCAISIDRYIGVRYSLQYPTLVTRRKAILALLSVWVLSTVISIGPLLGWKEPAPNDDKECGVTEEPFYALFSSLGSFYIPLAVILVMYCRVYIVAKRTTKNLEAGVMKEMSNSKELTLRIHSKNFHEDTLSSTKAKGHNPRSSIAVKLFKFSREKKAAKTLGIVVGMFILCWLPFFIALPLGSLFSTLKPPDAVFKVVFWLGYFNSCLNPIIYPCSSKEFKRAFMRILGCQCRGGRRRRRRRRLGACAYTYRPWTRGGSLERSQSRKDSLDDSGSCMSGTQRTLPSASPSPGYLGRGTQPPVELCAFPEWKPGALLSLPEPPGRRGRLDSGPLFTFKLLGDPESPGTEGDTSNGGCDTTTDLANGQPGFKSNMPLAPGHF
T1 sequence (P23944 whole entry): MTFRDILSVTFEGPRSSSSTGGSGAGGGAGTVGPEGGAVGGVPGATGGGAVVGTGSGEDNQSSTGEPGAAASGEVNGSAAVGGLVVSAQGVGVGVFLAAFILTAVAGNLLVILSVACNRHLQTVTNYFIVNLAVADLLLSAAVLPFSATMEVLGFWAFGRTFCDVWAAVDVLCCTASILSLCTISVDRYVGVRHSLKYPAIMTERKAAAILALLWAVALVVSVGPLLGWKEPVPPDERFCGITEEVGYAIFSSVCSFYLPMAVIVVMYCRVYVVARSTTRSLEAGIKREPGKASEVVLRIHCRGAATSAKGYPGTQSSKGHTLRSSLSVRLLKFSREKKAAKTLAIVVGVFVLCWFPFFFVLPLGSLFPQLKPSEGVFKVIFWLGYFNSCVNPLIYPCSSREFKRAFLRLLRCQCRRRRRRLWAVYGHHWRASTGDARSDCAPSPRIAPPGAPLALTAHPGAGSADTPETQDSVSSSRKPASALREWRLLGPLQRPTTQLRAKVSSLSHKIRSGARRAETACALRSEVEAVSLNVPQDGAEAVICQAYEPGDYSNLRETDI
T1 sequence (P43140 whole entry): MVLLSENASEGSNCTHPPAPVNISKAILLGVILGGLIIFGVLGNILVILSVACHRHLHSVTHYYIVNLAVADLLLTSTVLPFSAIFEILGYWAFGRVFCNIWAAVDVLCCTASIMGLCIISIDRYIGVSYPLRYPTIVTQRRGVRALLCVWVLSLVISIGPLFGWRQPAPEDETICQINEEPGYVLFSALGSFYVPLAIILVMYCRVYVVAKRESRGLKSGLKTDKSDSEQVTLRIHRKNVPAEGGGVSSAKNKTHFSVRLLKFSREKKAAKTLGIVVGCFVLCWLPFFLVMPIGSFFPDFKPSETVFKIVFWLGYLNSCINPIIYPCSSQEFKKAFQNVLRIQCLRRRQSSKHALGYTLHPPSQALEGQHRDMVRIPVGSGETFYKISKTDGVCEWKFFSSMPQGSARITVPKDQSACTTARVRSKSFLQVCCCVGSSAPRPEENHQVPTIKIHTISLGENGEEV
In short: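 Rat cerebral cortex homogenised in ice-cold 50 mM Tris-HCl (pH 7.6 at 25 °C), washed twice at 20000×g and resuspended at 10 mg wet weight/ml. Incubated with [3H]prazosin (19.5 Ci/mmol) and test compound for 30 min at 25 °C. Nonspecific binding defined with 10 µM phentolamine. GF/B filtration, scintillation counting, three-parameter logistic competition fit.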

[15] = system: Rattus norvegicus; experiment: Cardiotoxicity in Wistar rat assessed as effect on Q-T interval at 2.5 mg/kg, iv after 5 mins; format: toxicity, organism-based; set-up: dose 2.5 mg/kg, route intravenous; settings: in vivo; in short: as §1
[16] = system: Rattus norvegicus; experiment: Antiarrhythmic activity in Wistar rat assessed as protection against adrenaline-induced bigeminy at 2.5 to 10 mg/kg, iv administered 15 mins prior to adrenaline-challenge; format: functional, organism-based; settings: Heart; in short: as §2
[17] = system: Rattus norvegicus; experiment: Hypotensive activity in normotensive Wistar rat assessed as decrease in diastolic blood pressure at 2.5 to 10 mg/kg, iv after 1 min measured up to 60 mins; format: organism-based, Artery; set-up: dose 2.5-10 mg/kg, route intravenous; settings: in vivo; in short: as §3
[18] = system: Rattus norvegicus; experiment: Cardiotoxicity in Wistar rat assessed as effect on QRS interval at 2.5 mg/kg, iv after 1 min; format: toxicity, organism-based; set-up: dose 2.5 mg/kg, route intravenous; settings: in vivo; in short: as §1
[19] = system: Rattus norvegicus; experiment: Antiarrhythmic activity in Wistar rat assessed as effect on heart beat at 2.5 mg/kg, iv after 1 min; format: functional; in short: as §1
[20] = system: Rattus norvegicus; experiment: Antiarrhythmic activity in iv dosed Wistar rat assessed as protection against adrenaline-induced extrasystoles administered 15 mins prior to adrenaline-challenge; format: functional, organism-based; settings: Heart; in short: as §2
[21] = system: Rattus norvegicus; experiment: Antiarrhythmic activity in iv dosed Wistar rat assessed as protection against adrenaline-induced bigeminy administered 15 mins prior to adrenaline-challenge; format: functional, organism-based; settings: Heart; in short: as §2

Structure (SMILES): COc1ccccc1N1CCN(CCCCN2C(=O)N(C)C(=O)C2(c2ccccc2)c2ccccc2)CC1.Cl
- Activity [1]: 50 ms
- ED50 [2]: 0.1 mg/kg
- Activity [3]: Active
- Activity [4]: 346 min⁻¹
- Activity [5]: Toxic
- Activity [6]: 83 ms
- Activity [7]: 22 ms
- Activity [8]: 333 min⁻¹
- Activity [9]: Active
- Activity [10]: 86 ms
- Activity [11]: 49 ms
- Activity [12]: 22 ms
- Activity [13]: 51 ms
- Ki [14]: 4.7 nM
- pKi [14]: 8.33
- Activity [15]: 81 ms
- Activity [16]: Active
- Activity [17]: Toxic
- Activity [18]: 22 ms
- Activity [19]: 338 min⁻¹

Structure (SMILES): CC(C)NCC(O)COc1cccc2ccccc12 (configuration not stated)
- Activity [20]: Active
- Activity [21]: Active
